A selection: hits, their analogues and other compounds. The true share with any hit is near 8.7%.
Pyk2 oligo antag – antagonists of human Pyk2 oligomerization; Q14289; Q293 cells, Pyk2 FERM NanoBiT luminescence; active compounds read low; z-score (the deposit names both 25 µM and 10 µM); hit rate 0.83% among 99,000; AID 1347419;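 active means Z-score of -3 or lower, scaled per plate to the spread of control and sample wells; inactive means z-score above -3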;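 further: negative z-score means lost luminescence so less FERM oligomerization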
Target sequence (Q14289 whole entry, looked up): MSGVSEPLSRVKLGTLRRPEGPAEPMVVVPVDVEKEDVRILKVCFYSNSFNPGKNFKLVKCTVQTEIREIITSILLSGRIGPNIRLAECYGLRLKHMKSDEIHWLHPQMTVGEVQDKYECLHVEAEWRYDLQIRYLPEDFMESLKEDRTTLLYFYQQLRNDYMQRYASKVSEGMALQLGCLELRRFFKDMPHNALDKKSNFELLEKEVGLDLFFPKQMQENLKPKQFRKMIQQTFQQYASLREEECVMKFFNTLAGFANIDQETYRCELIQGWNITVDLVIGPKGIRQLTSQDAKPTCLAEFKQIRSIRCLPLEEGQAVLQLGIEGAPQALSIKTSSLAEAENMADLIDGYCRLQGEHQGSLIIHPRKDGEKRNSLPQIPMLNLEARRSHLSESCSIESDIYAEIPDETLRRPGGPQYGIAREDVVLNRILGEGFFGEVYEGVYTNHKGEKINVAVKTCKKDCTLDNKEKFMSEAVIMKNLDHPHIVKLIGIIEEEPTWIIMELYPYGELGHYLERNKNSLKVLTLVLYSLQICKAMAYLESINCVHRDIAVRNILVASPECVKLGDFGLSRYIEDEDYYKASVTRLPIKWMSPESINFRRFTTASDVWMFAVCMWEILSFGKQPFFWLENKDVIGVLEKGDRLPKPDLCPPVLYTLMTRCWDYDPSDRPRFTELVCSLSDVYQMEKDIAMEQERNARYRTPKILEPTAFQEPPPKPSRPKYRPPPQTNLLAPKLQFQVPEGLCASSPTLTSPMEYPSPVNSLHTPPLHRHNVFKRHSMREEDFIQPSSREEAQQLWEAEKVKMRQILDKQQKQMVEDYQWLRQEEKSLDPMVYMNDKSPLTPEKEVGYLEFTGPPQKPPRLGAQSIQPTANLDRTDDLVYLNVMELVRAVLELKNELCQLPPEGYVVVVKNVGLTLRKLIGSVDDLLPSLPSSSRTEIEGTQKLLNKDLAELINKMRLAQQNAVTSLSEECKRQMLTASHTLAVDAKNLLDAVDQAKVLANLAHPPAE
E coli WT exp – growth inhibitors of E. coli BW25113 wild type; OD600 absorbance; growth inhibition, % at 100 µM; hit rate 0.15% among 98,000;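 active means growth inhibition above about 50% at one test dose, limit read from the data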;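 further: growth measured after 20 h incubation at 37 °C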
PostGolgi ctrl – growth of the yeast control strain, post-Golgi counter-screen; efflux-deficient yeast background strain, growth absorbance A615, 16 h; hit rate 5% among 98,000; AID 738; inhibition, % at 10 µM
Cav3 T inh – inhibitors of human Cav3.2 T-type calcium channel | hit rate 4% among 100,000 | Cav3.2-expressing cells, Fluo-4 calcium fluorescence FDSS; active compounds read low | O95180 | B-score at 10 µM;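 active means single-dose well whose peak fluorescence ratio is a statistical outlier from its plate by either plate-standardised score or position-corrected B-score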
PostGolgi yeast – growth inhibition of a yeast mutant, post-Golgi transport screen | hit rate 0.9% among 98,000 | post-Golgi transport phenotypic cell assay | inhibition, % at 10 µM;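 further: yeast cells grown in 1536-well plates; yeast grown about 18 h at 30C before absorbance read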
tolC growth inh – blocks growth of E. coli BW25113 tolC mutant | OD615 | growth inhibition, % at 10 µM (by protocol) | hit rate 2.2% among 65,000 | AID 573;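 active means growth inhibition at or above a cutoff equal to the mean over every tested compound plus 3 SD, cut at about 60% in these data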;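 further: growth measured after 20 h incubation at 37 °C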
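Material: E. coli BW25113 ΔtolC::kan, tolC deletion mutant strain. Measure: percent growth inhibition. Schedule: 37 °C, 20 h exposure. Doses: single-point testing at 10 µM. Signal: A615 absorbance measurement. Buffer or medium: kanamycin-containing LB broth (50 µg/mL).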
Hits are given with their value; 0 = inactive; - = no result given. Unless noted, no stated cut-off is given here; in the data, active means inhibition above about 30%; inactive means the rest.

SMILES	Pyk2 oligo antag	E coli WT exp	PostGolgi ctrl	Cav3 T inh	PostGolgi yeast	tolC growth inh
O=C1CC(=O)C(n2cncn2)C(c2ccc(Cl)cc2Cl)C1 (configuration not stated)	0	0	0	0	0	-
O=C(N[C@@H](Cc1ccc(O)cc1)C(=O)O)c1cccnc1	-	-	-	0	-	-
CCC(Sc1nc2c(c(=O)[nH]1)CCC2)C(=O)Nc1cccc(OC)c1 (configuration not stated)	0	0	0	0	0	0
Cc1nc2cccc(C)n2c(=O)c1Cl	0	0	0	0	0	-
CCOc1ccc(N(CC(=O)N2CC=C(c3ccccc3)CC2)S(=O)(=O)c2c(C)noc2C)cc1	-	0	0	-4.82	0	0
CC(C)(C)c1ccc(S(=O)(=O)NCCOCC(F)(F)C(F)F)cc1	0	0	0	-3.77	0	0
CCc1ccc(/C=N/NC(=O)c2cc(-c3ccccc3OC)nc3ccccc23)s1	0	0	75	0	0	-
CCn1c(SCC(=O)N2c3ccccc3Sc3ccccc32)nc2c1c(=O)n(C)c(=O)n2C	0	-	-	0	-	0
COc1ccc2c(=O)c3c(=O)n(Cc4ccco4)c(-c4ccccc4)nc3oc2c1	0	0	58	0	0	0
O=C(CCSc1nnc2scc(-c3ccccc3)n12)Nc1nc(-c2ccccc2)ns1	0	0	0	-4.65	0	65.3
Cc1[nH]n2c(=O)c3c(nc2c1-c1ccc(Cl)cc1)CCC3	0	0	0	0	0	99.8
Cc1ccc(CN(c2ccc(C(=O)N3CCCC3)cc2)S(C)(=O)=O)cc1	0	0	0	0	0	0
CCCCN(CC)C(=O)Cc1c(C(=O)O)[nH]c2ccc(Cl)cc12	0	0	32	0	0	0
CC1CCCCN1C(=O)COC(=O)c1n[nH]c2ccccc12 (configuration not stated)	0	0	0	0	0	-
O=C(Nc1cccnc1)Nc1ccc(F)c(Cl)c1	0	61	0	0	0	0
CN(C(=O)c1cnc(N2CCN(c3ncccn3)CC2)c2ccccc12)c1ccc(Cl)cc1	0	0	73.3	-	0	0
CCOC(=O)c1cnn(-c2ccccc2)c1NC(=O)C(F)(F)C(F)(F)C(F)(F)F	0	0	0	0	0	-
CCOC(=O)Cc1csc(NC(=O)c2cc3c(s2)CCCC3)n1	0	0	0	0	0	-
Cc1ccc(CN2C(=O)CCC2C(=O)NCCN2CCN(c3cccc(Cl)c3)CC2)cc1 (configuration not stated)	-	-	-	-	-	0
Cc1cc(NS(=O)(=O)c2ccc(NC(=O)c3cc(-c4cccnc4)nc4ccc(Cl)cc34)cc2)no1	0	0	34.9	0	0	-
CCN(CC)CCNc1nc(-c2ccccc2)c2c(c1C#N)CC(C)(C)OC2	0	0	0	-3.7	0	-
O=C(NCc1ccccc1)NC(=O)c1ccccc1	0	0	0	0	0	0
CC1CCCC(n2c(=S)[nH]c3ccccc3c2=O)C1C (configuration not stated)	0	0	0	0	0	-
CC(=O)Nc1ccc(C(=O)CSc2nnc3scc(-c4ccccc4)n23)cc1	0	0	0	0	0	0
CCNc1nc(NCC)nc(C(=O)OCCO)n1	-	0	0	0	0	-
SMILES	Pyk2 oligo antag	E coli WT exp	PostGolgi ctrl	Cav3 T inh	PostGolgi yeast	tolC growth inh
CN(Cc1ccccc1)c1nc2c(c(=O)n(C)c(=O)n2C)n1CCSc1ncccn1	-	0	0	0	0	0
Cc1nn(CC(O)COc2ccc3c(c2)CCC3)c(C)c1Br (configuration not stated)	0	0	0	0	0	-
CC(C)(C)NC(=S)NCc1cccnc1	0	0	0	0	0	-
Cc1onc(-c2ccccc2)c1C(=O)Nc1ccon1	0	0	0	0	0	-
CC(=O)N1CCCc2cc(S(=O)(=O)Nc3ccc4c(c3)OCO4)ccc21	0	0	33	0	0	0
O=C(CN1C(=O)CCC1=O)Nc1nc(-c2cccs2)cs1	0	0	0	0	0	0
COc1ccc(C2(C(=O)NCCCN(C)C)CCOCC2)cc1	-	0	0	-	0	0
Cc1nc(-c2ccccc2)sc1-c1nc(-c2ccncc2)ncc1S(=O)(=O)c1ccccc1	0	0	0	-	0	-
CCC(=O)N1c2ccccc2NC2=C(C(=O)CC(c3ccco3)C2)C1c1ccco1 (configuration not stated)	0	0	0	0	0	0
Cc1cccc(-n2nnc(C(=O)NC3CCCc4ccccc43)c2N)c1 (configuration not stated)	0	0	0	-6.65	0	0
Cc1ccc2[nH]c(SCC(=O)N3CCOCC3)nc2c1C	0	0	0	0	0	-
COc1cc(C2NC(=O)NC(C)=C2C(=O)OC2CCCC(C)C2)ccc1O (configuration not stated)	0	0	0	0	0	0
COc1ccc(-n2c(SCC(=O)Nc3ccc4c(c3)OCO4)nc3ccccc3c2=O)cc1	0	0	54.0	0	0	0
Cc1ccc(S(=O)(=O)NC(CC(C)C)C(=O)Oc2ccc3c4c(c(=O)oc3c2)CCC4)cc1 (configuration not stated)	0	0	0	0	60	-
CCn1c(=O)n(CC)c2cc(S(=O)(=O)Nc3cc(C)cc(C)c3C#N)ccc21	0	0	0	0	0	-
CC1=C(C(=O)OCCOC(C)C)C(c2cc3c(cc2Br)OCO3)CC(=O)N1 (configuration not stated)	0	0	32	0	0	-
CN(C)c1ccc(C(c2nnnn2CCOC(=O)Nc2ccc(Cl)cc2)N2CCOCC2)cc1 (configuration not stated)	0	0	34.4	-4.12	0	0
O=C(CSc1ncn(-c2ccccc2)n1)Nc1nccs1	0	0	0	0	0	-
CCCCC1CC1C(=O)Nc1ncc2c(n1)CC(C)(C)CC2=O (configuration not stated)	0	0	0	0	0	0
NS(=O)(=O)c1cccnc1Nc1c(Cl)cccc1Cl	0	0	31.9	0	0	-
Cc1cc(OCC(F)(F)C(F)(F)C(F)(F)C(F)F)nc(N)n1	0	0	0	0	0	-
O=C(NCc1ccco1)c1cc2sccc2n1Cc1ccccc1	0	-	-	-5.6	-	77
Cc1cc(C)cc(N(CC(=O)N2CCc3ccccc32)S(=O)(=O)c2c(C)noc2C)c1	-	0	0	-5.5	0	0
Cc1cc(SCC(=O)N2CCCC2)nc2ccccc12	0	0	0	0	0	0
Cc1cccc(OCCc2nnc(N)s2)c1C	0	0	0	0	0	0
O=C(CSc1nc(-c2ccco2)cc(C(F)(F)F)n1)N1CCN(c2cccc(Cl)c2)CC1	0	-	-	0	-	-
Cc1cccc(N2CCN(C(=O)CCn3c(=S)[nH]c4cc5c(cc4c3=O)OCO5)CC2C)c1 (configuration not stated)	0	0	0	-4	0	0
COC(=O)N/N=C/c1ccc([N+](=O)[O-])o1	0	-	-	0	-	-
COC(=O)c1ccc(CSc2nc3ccccc3c(=O)n2CC(C)C)o1	0	0	0	-4.68	0	-
O=C(O)CCC(=O)c1c[nH]c2ccccc12	0	0	0	0	0	0

Bioassay records from PubChem.
